A short description of assay [1]: Inhibition of CaCl2-induced contraction in potassium depolarized-guinea pig ileal smooth muscle. In kind it is functional, Cavia porcellus.
The species named for assay [2] is Cavia porcellus. Put plainly: Inhibition of CaCl2-induced contraction in potassium-depolarized guinea pig ileal smooth muscle at 10 uM. In kind it is functional. In a few lines:
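Guinea-pig ileum segments (2.5 cm) in high-K+ (45 mM KCl), Ca-free Krebs at 37 °C, gassed 95% O2/5% CO2, 1.5 g resting tension, isometric recording. CaCl2 raised bath Ca to 2.5 mM to give a sustained contracture. Compound at 1×10^-5 M in 0.5% DMSO/water added once contraction stabilised. Nifedipine 1×10^-8 M was the positive control. Mean ± SEM, n = animals.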

The species entered for assay [3] is Cavia porcellus. The note with it: 10 nM.

Turning to `Cc1c(O)c2c(c(C)c1CCO)C(=O)C(C)(C)C2` [ONITIN], in assay [1], it took 100 µM to reach a half-maximal effect (EC50). In the assay filed under Cavia porcellus [2], `O=C1C=C(NC2CCc3ccccc32)c2ccccc21` (racemic) showed an inhibition of 30%.

In the assay filed under Cavia porcellus [2], `CC(=O)N(C1=CC(=O)c2ccccc21)C1CCc2ccccc21` (racemic) gave an inhibition of 18.3%. With `Cc1c(O)c2c(c(C)c1CCO)C(=O)C(C)(O)C2` (stereo unspecified) [ONITISIN], it took 2000 µM to reach a half-maximal effect in assay [1] (EC50).

For the compound `COC(=O)C1=C(C)NC(C)=C(C(=O)OC)C1c1ccccc1[N+](=O)[O-]`, the inhibition in the assay filed under Cavia porcellus [3] is 48.1%.

Compound `C=CCN(C1=CC(=O)c2ccccc21)C1CCc2ccccc21` (racemic) returned an inhibition in the assay listed under Cavia porcellus [2] of 20.9%.
